The source of these data is ChEMBL document CHEMBL1154883, “Synthesis of highly functionalized barbituric acids and study of their interactions with p-glycoprotein and Mg2+--potential candidates for multi drug resistance modulation” (Eur J Med Chem, 2010).

Each structure is given as a SMILES string.

For data set [1], the system named is DC3F/ADR. The experiment in a line: Binding affinity to p-glycoprotein in chinese hamster DC3F/ADR cells assessed as increase in basal activity at 0.5 uM after 30 mins by spectrophotometric method relative to control. The data set is classed as cell-based. The note with it: Cricetulus griseus. In short, it runs like this:
(§1)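 P-gp membrane vesicles from resistant DC-3F/ADX cells; basal MgATP hydrolysis tracked by PK/LDH-coupled NADH depletion (PEP, NADH) at 340 nm, with non-specific ATPase inhibitor in basal wells. Plate preincubated 30 min at 37 °C; vesicles 5 min, compound 5 min, then MgATP 20 min at 37 °C; read, re-read after 20 min. Triplicate; ≥30% basal change taken as interaction.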

The test system of data set [2] is DC3F/ADR. Description: Binding affinity to p-glycoprotein in chinese hamster DC3F/ADR cells assessed as increase in basal activity at 0.05 uM after 30 mins by spectrophotometric method relative to control. The data set is classed as cell-based. The note with it: Cricetulus griseus. Summed up: as §1
In data set [3] the test system is DC3F/ADR. The experiment in a line: Binding affinity to p-glycoprotein in chinese hamster DC3F/ADR cells assessed as increase in basal activity at 5 uM after 30 mins by spectrophotometric method relative to control. The data set is classed as cell-based. The note with it: Cricetulus griseus. Summed up: as §1
Data set [4] is described as follows: Binding affinity to Mg2+ ion in HEPES buffer at pH 7.2. The data set is classed as physicochemical.

With `CN1C(=O)C(=C(/C=C/c2ccccc2)NCCNC(/C=C/c2ccccc2)=C2C(=O)N(C)C(=O)N(C)C2=O)C(=O)N(C)C1=O`, the Activity with DC3F/ADR [1] came out at 166%; with DC3F/ADR [2] it was 100%; in the data set with DC3F/ADR [3], 66%. In data set [4], this compound showed a Ka of 5.84 ×10⁵ /M.

With `CN1C(=O)C(=C(/C=C/c2ccccc2)Nc2ccccc2N)C(=O)N(C)C1=O`, the Activity in the data set with DC3F/ADR [1] came out at 112%; in the data set with DC3F/ADR [2] it was 44%; in the data set with DC3F/ADR [3], 133%. The Ka in data set [4] is 2.7 ×10⁴ /M.

As for `CN1C(=O)C(=C(Nc2ccccc2N)c2ccccc2)C(=O)N(C)C1=O`, the Activity in the data set on DC3F/ADR [1] turned out to be 144%; with DC3F/ADR [2] it was 42%; in the data set with DC3F/ADR [3], 135%. Also, in data set [4], the Ka is on record as 2.41 ×10⁴ /M.

Consider `CN1C(=O)C(=CNc2ccccc2C(=O)O)C(=O)N(C)C1=O`, for which the figures for the Activity in the data set with DC3F/ADR [1], with DC3F/ADR [2] and with DC3F/ADR [3] were 83%, 35% and 100%, respectively. The compound also returned a Ka in data set [4] of 3.6 ×10⁶ /M.

Regarding `CN1C(=O)C(=CNc2cccc(N)n2)C(=O)N(C)C1=O`, the figures for the Activity with DC3F/ADR [1], in the data set with DC3F/ADR [2] and in the data set with DC3F/ADR [3] were 81%, 44% and 92%, respectively. This compound also returned a Ka in data set [4] of 2.57 ×10⁵ /M.

For the compound `CN1C(=O)C(=CNc2cc(C(=O)O)ccc2C(=O)O)C(=O)N(C)C1=O`, the Activity was 80% in the data set with DC3F/ADR [1], 57% with DC3F/ADR [2] and 146% with DC3F/ADR [3]. The Ka in data set [4] amounted to 7.46 ×10⁵ /M.

For the compound `CN1C(=O)C(=CNCCNC=C2C(=O)N(C)C(=O)N(C)C2=O)C(=O)N(C)C1=O`, the Activity in the data set on DC3F/ADR [1] was determined as 71%; in the data set with DC3F/ADR [2], 66%; in the data set with DC3F/ADR [3], 134%. Further, in data set [4], the Ka worked out at 8.68 ×10⁵ /M.

`CN1C(=O)C(=CNNc2ccccc2)C(=O)N(C)C1=O`: the figures for the Activity with DC3F/ADR [1], with DC3F/ADR [2] and with DC3F/ADR [3] were 97%, 57% and 168%, respectively. In data set [4], this compound registered a Ka of 1.53 ×10⁷ /M.

Consider `CN1C(=O)C(=CNCc2ccccn2)C(=O)N(C)C1=O`, for which the Activity was 75% with DC3F/ADR [1], 63% in the data set with DC3F/ADR [2] and 98% with DC3F/ADR [3]. The compound further had a Ka in data set [4] of 3.2 ×10⁵ /M.

Turning to `COc1ccccc1NC=C1C(=O)N(C)C(=O)N(C)C1=O`, the figures for the Activity in the data set with DC3F/ADR [1], in the data set with DC3F/ADR [2] and in the data set with DC3F/ADR [3] were 95%, 53% and 123%, respectively. The compound also yielded a Ka in data set [4] of 5.79 ×10⁵ /M.

Turning to `CN1C(=O)C(=CNc2ccccc2[N+](=O)[O-])C(=O)N(C)C1=O`, the Activity came out at 99% in the data set on DC3F/ADR [1], 51% with DC3F/ADR [2] and 141% with DC3F/ADR [3]. In addition, in data set [4], the Ka worked out at 1.4 ×10⁵ /M.

`CN1C(=O)C(=CNc2ccccc2N)C(=O)N(C)C1=O`: the Activity with DC3F/ADR [1] turned out to be 102%; in the data set on DC3F/ADR [2] it was 33%; in the data set on DC3F/ADR [3], 166%. The compound further showed a Ka in data set [4] of 7.06 ×10⁵ /M.

Consider `CN1C(=O)C(=C(NNC(=C2C(=O)N(C)C(=O)N(C)C2=O)c2ccccc2)c2ccccc2)C(=O)N(C)C1=O`, for which the Activity in the data set with DC3F/ADR [1] stood at 100%; in the data set with DC3F/ADR [2], 66%; in the data set with DC3F/ADR [3] it was 166%. In data set [4], this compound displayed a Ka of 1.11 ×10⁶ /M.

For `CN1C(=O)C(=C(/C=C/c2ccccc2)NNC(/C=C/c2ccccc2)=C2C(=O)N(C)C(=O)N(C)C2=O)C(=O)N(C)C1=O`, the Activity in the data set with DC3F/ADR [1] amounted to 69%; in the data set on DC3F/ADR [2] it was 33%; with DC3F/ADR [3], 200%. In data set [4], this compound returned a Ka of 4.82 ×10⁵ /M.

Take `CN1C(=O)C(=CNc2ccccc2O)C(=O)N(C)C1=O`: the results for the Activity in the data set on DC3F/ADR [1], in the data set with DC3F/ADR [2] and with DC3F/ADR [3] were 114%, 42% and 95%, respectively. The compound further yielded a Ka in data set [4] of 5.76 ×10⁵ /M.
